Here are results for seven compounds from ChEMBL document CHEMBL1127788, “Iodinated 2-aminotetralins and 3-amino-1-benzopyrans: ligands for dopamine D2 and D3 receptors” (J Med Chem, 1994).

SMILES strings stand for the structures.

What is called Ki is the equilibrium dissociation constant of an inhibitor or competing ligand from its target.

T2 sequence (P14416 whole entry): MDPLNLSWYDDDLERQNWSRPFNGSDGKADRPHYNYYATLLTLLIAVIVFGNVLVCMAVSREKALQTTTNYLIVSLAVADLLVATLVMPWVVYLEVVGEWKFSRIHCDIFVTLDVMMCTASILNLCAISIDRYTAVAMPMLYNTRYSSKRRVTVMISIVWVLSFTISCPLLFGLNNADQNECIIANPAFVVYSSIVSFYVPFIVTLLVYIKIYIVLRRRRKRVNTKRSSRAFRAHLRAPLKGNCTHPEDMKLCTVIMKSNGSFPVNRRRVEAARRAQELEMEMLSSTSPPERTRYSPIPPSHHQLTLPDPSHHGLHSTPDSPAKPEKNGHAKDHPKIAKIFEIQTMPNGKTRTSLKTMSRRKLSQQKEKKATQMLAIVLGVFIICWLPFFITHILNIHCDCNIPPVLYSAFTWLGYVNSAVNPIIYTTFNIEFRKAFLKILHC
T3 sequence (Q9R0C9 whole entry): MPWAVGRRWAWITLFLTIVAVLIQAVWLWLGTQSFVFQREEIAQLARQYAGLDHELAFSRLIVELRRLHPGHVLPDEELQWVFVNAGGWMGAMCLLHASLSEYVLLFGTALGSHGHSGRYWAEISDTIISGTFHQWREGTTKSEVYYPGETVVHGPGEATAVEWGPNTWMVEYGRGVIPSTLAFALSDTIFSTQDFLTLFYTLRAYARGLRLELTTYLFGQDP
Sequence of D(3) dopamine receptor (P35462 whole entry): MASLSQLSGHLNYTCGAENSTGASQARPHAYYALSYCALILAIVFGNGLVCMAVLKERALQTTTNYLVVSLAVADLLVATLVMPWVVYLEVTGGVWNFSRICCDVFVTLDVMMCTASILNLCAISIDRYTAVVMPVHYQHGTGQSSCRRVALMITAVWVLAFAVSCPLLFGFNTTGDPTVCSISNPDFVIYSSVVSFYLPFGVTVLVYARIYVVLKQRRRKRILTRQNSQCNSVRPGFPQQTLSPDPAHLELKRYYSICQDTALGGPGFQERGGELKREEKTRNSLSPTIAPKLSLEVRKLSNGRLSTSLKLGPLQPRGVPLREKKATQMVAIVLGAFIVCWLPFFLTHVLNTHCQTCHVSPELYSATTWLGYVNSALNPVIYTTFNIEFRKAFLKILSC

For the first assay, the target named is T1, 5-hydroxytryptamine receptor 1A (Rattus norvegicus, UniProt P19327).
T1 sequence (P19327 whole entry): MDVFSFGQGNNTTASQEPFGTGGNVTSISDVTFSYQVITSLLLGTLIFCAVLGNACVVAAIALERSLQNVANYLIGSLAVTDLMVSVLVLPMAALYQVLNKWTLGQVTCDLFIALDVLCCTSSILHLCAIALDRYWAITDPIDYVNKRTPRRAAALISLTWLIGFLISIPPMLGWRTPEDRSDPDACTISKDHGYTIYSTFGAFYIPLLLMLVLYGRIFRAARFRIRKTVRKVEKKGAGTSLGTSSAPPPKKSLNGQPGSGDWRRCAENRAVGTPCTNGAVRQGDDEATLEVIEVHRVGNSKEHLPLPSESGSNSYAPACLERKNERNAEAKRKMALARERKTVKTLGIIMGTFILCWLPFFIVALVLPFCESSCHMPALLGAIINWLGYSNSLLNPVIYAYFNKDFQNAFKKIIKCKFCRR
In words: Tested for the inhibitory activity against 5-hydroxytryptamine 1A receptor in rat hippocampal. It counts as tissue-based, Hippocampus. An outline of the steps:
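Rat hippocampal homogenate in ice-cold 50 mM Tris-HCl pH 7.4, spun at 20000g for 20 min. Pellet lysed in water, preincubated at 37 °C to remove endogenous serotonin, then resuspended in Tris with 2 mM MgCl2. Nonspecific binding: 10 μM 5-HT. Filtration, γ counting, Ki by LIGAND fit.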
For the compound `CCCN(C/C=C/I)C1COc2c(O)cccc2C1` (centres undefined), the affinity, expressed as Ki, was 1270 nM.
On the same count and under the same terms, to `CCCN(C/C=C/I)C1COc2ccc(O)cc2C1` (centres undefined) belongs 619 nM; to `CCCN(C/C=C/I)C1CCc2c(O)cccc2C1` (centres undefined), 47.9 nM; to `CCCN(C/C=C/I)C1CCc2cc(O)ccc2C1` (centres undefined), 297 nM.

A further assay concerns the target D(3) dopamine receptor (Homo sapiens, UniProt P35462). In words: Tested for the inhibitory activity against Dopamine D3 receptor in infected Sf9 cells. The assay is classed as cell-based. An outline of the steps: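 Membranes from Sf9 cells infected with AcMNPVrD3, in 50 mM Tris pH 7.4 with 120 mM NaCl, protease inhibitors and BSA 1 mg/mL. Nonspecific binding: 10 μM (+)butaclamol or 1 μM 7-OH-DPAT. Filtration onto PEI-soaked glass fiber, γ counting, LIGAND nonlinear fit.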
As for `CCCN(C/C=C/I)C1COc2c(O)cccc2C1` (centres undefined), the Ki was 31.4 nM.
On the same count and under the same terms, to `CCCN(C/C=C/I)C1COc2ccc(O)cc2C1` (centres undefined) belongs 6.69 nM.
The same measure, in the same setting: to `CCCN(C/C=C/I)C1CCc2c(O)cccc2C1` (centres undefined) belongs 0.99 nM; to `Oc1ccc2c(c1)CC(NC/C=C/I)CC2` (centres undefined), 30.2 nM; to `CCCN(C/C=C/I)C1CCc2cc(O)ccc2C1` (centres undefined), 2.2 nM.

The target of another assay is T2, D(2) dopamine receptor (Homo sapiens, UniProt P14416). In words: Tested for the inhibitory activity against D2H (high-affinity states) receptor in infected HEK 293 cells. It counts as cell-based, HEK293. An outline of the steps:
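Competition binding on membranes of HEK293 cells expressing dopamine D2 receptors in high-affinity (G-protein coupled) states. Radioligand [125I]-R-(+)-trans-7-OH-PIPAT. […] Ki from iterative nonlinear least-squares curve fitting.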
`CCCN(C/C=C/I)C1CCc2ccc(O)cc2C1` (centres undefined) came in with a Ki of 6.6 nM.
On the same count and under the same terms, for `CCCN(C/C=C/I)C1CCc2c(O)cccc2C1` (centres undefined) the value was 3.6 nM.
On the same count and under the same terms, for `CCCN(C/C=C/I)C1CCc2cc(O)ccc2C1` (centres undefined) the value was 9.7 nM.

The next assay has as its target T2, D(2) dopamine receptor. Description: Tested for the inhibitory activity against Dopamine D2 receptor in infected Sf9 cells. It counts as cell-based. Summed up: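 Membranes from Sf9 cells infected with AcMNPVrD2 baculovirus (non-G-protein coupled, low-affinity D2). Drugs up to 10^-5 M displace 0.1 nM [125I]-NCQ298 in 50 mM Tris pH 7.4, 120 mM NaCl, protease inhibitors, BSA 1 mg/mL. Incubation 30 min at 37 °C, filtration, gamma counting. Nonspecific binding with 10 μM (+)-butaclamol or 1 μM 7-OH-DPAT. Ki by nonlinear least-squares fitting.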
As for `CCCN(C/C=C/I)C1CCc2ccc(O)cc2C1` (centres undefined), the Ki worked out at 265 nM.
On the same count and under the same terms, to `CCCN(C/C=C/I)C1COc2c(O)cccc2C1` (centres undefined) belongs more than 5000 nM; to `CCCN(C/C=C/I)C1COc2ccc(O)cc2C1` (centres undefined), 784 nM.
Same read-out and setting: to `CCCN(C/C=C/I)C1CCc2c(O)cccc2C1` (centres undefined) belongs 324 nM.
Still for that read-out and setting: to `CCCN(C/C=C/I)C1CCc2cc(O)ccc2C1` (centres undefined) belongs 547 nM.

The next assay deals with T3, Sigma non-opioid intracellular receptor 1 (Rattus norvegicus, UniProt Q9R0C9). In words: tested for the inhibitory activity against sigma receptor rat cerebellar. Summed up:
(§1)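 Rat cerebellar homogenate (65–75 μg) with 0.3–0.5 nM [125I]-S-(-)-trans-7-OH-PIPAT plus 15 nM spiperone and varying inhibitor, 20 min at 25 °C. Nonspecific binding: 10 μM haloperidol. Vacuum filtration through PEI-presoaked glass fiber filters, washed with ice-cold 50 mM Tris-HCl pH 7.4.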
In the case of `Oc1ccc2c(c1)CC(NC/C=C/I)CC2` (centres undefined), the Ki is 1.68 nM.

The target in the next assay is T3, Sigma non-opioid intracellular receptor 1. In words: Tested for the inhibitory activity against sigma receptor rat cerebellar. Summed up: as §1
Compound `CCCN(C/C=C/I)C1CCc2ccc(O)cc2C1` (centres undefined) returned a Ki of 3.2 nM.
Regarding `CCCN(C/C=C/I)C1COc2c(O)cccc2C1` (centres undefined), the affinity corresponds to a Ki of 492 nM.
`CCCN(C/C=C/I)C1COc2ccc(O)cc2C1` (centres undefined) came in with a Ki of more than 10000 nM.
The same measure, in the same setting: for `CCCN(C/C=C/I)C1CCc2c(O)cccc2C1` (centres undefined) the value was 1240 nM; for `CCCN(CCC)C1CCc2ccc(O)cc2C1` (centres undefined), 23.2 nM; for `CCCN(C/C=C/I)C1CCc2cc(O)ccc2C1` (centres undefined), 28.4 nM.
